Screens from PubChem BioAssay.
HKDC1 inhibitor – HKDC1 hexokinase inhibitors, primary screen, biochemical, fluorescence, uHTS; AID 493160, 2011; recombinant HKDC1, G6PDH/diaphorase resazurin coupled fluorescence; 340,000 tested, 0.16% active; inhibition, % at 20 µM;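 active means inhibition above about 35% when tested at 20 µM, limit read from the data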;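 further: plate controls were DMSO wells with enzyme for no effect and DMSO wells lacking enzyme for full effect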
Target sequence (Q2TB90 whole entry, looked up): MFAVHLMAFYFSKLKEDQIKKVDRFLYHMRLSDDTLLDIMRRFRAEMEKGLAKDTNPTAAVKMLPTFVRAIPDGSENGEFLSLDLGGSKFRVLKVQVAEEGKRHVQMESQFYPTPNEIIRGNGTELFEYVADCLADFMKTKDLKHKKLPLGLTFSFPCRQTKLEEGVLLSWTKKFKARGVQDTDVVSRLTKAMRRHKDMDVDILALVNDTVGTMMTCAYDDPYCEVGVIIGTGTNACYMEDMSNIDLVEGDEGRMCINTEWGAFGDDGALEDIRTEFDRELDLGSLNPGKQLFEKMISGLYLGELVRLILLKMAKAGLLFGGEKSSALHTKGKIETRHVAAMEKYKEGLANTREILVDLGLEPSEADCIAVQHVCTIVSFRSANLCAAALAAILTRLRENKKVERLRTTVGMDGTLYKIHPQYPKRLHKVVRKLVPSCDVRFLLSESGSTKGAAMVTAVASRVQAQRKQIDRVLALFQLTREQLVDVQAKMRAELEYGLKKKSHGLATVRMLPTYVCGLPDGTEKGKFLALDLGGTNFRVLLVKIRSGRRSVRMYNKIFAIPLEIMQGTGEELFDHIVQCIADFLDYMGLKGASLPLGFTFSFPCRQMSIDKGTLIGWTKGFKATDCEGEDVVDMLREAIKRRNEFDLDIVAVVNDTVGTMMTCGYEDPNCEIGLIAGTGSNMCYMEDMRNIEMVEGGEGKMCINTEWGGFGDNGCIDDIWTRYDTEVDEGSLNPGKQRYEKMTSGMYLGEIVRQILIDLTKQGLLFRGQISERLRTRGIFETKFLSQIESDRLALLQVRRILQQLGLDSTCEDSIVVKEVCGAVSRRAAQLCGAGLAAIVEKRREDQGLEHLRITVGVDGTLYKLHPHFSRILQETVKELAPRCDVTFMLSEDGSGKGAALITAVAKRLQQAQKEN
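Test system: recombinant HKDC1 (HK5) hexokinase enzyme, produced in-house / Doses: 20 µM test compound, 1% DMSO / Timing: 90 min, room temperature / Detection: G6PDH/diaphorase-coupled fluorescence, 1 mM NADP, 100 µM resazurin, 525/613 nm / Control set: DMSO wells with and without enzyme mix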
PfM18AAP inh-1 – PfM18AAP inhibitors, malaria aminopeptidase, primary screen, biochemical, QFRET, recombinant enzyme; inhibition, % at 7.35 µM; M18 aspartyl aminopeptidase (Plasmodium falciparum 3D7); 290,000 tested, 1.2% active; H-Glu-NHMec fluorogenic cleavage;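 active means inhibition above the campaign mean inhibition over all tested compounds plus 3 SD, cut at about 28% in these data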;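 further: 0% = plate median of test compound wells and 100% = 2 mM ZnCl2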
Neddylation inh – inhibitors of cullin neddylation, primary screen, biochemical, TR-FRET, uHTS, NAE and Ubc12 | NEDD8-conjugating enzyme Ubc12 (Homo sapiens) + NEDD8-activating enzyme E1 regulatory … | inhibition, % at 25 µM | 360,000 tested, 0.58% active; in the data active means inhibition above about 36%
PfG6PD inh – PfG6PD enzyme inhibitors, primary screen, biochemical, fluorescence intensity, uHTS; glucose-6-phosphate dehydrogenase-6-phosphogluconolactonase (Plasmodium falciparum 3D7); inhibition, % at 20 µM; PfGluPho enzyme, NADPH resazurin-diaphorase fluorescence; 350,000 tested, 0.78% active;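 active means inhibition reaching at least a set limit at 20 µM in the primary screen, cut at about 59% in these data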;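 further: 0% = DMSO wells with substrate and 100% = DMSO wells lacking glucose-6-phosphate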
PfM18AAP inh-2 – PfM18AAP inhibitors, malaria aminopeptidase, confirmation, biochemical, QFRET, recombinant enzyme, triplicate. shares compounds with PfM18AAP inh-1. H-Glu-NHMec fluorogenic cleavage. inhibition, % at 7.35 µM. 2,400 tested, 28% active. AID 2170, 2009;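 active means mean inhibition over replicate wells above the hit cutoff set for the earlier primary screen, cut at about 29% in these data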;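 further: 0% = median of test compound wells and 100% = 2 mM ZnCl2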
CTSL1 confirm – cathepsin L1 inhibitors, retest, confirmation, counter-screen for PFM18AAP inhibitor project, biochemical, QFRET, triplicate. shares compounds with PfM18AAP inh-1. purified cathepsin L1, Z-Leu-Arg-MCA fluorescence. inhibition, % at 5.96 µM. 2,400 tested, under 10 active;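 active means average inhibition across replicates above the hit cutoff set in the earlier primary screen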;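 further: 0% = median of test compound wells and 100% = Z-Phe-Ala-diazomethylketone 1 µM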
An asterisk follows results filed as active. Compounds with a hit are over-represented: about 2.2% of the library has one in this group of screens.

How did NC1=NC(=Nc2ccc(Cl)cc2)c2ccccc21 do in these assays?
HKDC1 inhibitor: 5; PfM18AAP inh-1: -3; Neddylation inh: -10; PfG6PD inh: 6

Results for COc1cc(Oc2nc(C(F)(F)F)nc3ccccc23)ccc1C=O ?
HKDC1 inhibitor: 1; PfM18AAP inh-1: -4; Neddylation inh: 1; PfG6PD inh: 11

How did Cc1ccc2c(c1)-c1c(ssc1=S)C(C)(C)N2C(=O)c1ccco1 do in these assays?
HKDC1 inhibitor: -11; PfM18AAP inh-1: 40*; Neddylation inh: -19; PfG6PD inh: 55; PfM18AAP inh-2: -17; CTSL1 confirm: -5

How did O=c1cc(CN2CCN(c3ccccc3O)CC2)nc2sccn12 do in these assays?
HKDC1 inhibitor: 1; PfM18AAP inh-1: 35*; Neddylation inh: 13; PfG6PD inh: 10; PfM18AAP inh-2: -13; CTSL1 confirm: -1

Results for O=C(NNc1ccccc1[N+](=O)[O-])Nc1ccc(F)cc1F ?
HKDC1 inhibitor: -7; PfM18AAP inh-1: 40*; Neddylation inh: -42; PfG6PD inh: 5; PfM18AAP inh-2: 27; CTSL1 confirm: -3

How did CN(C)C(=O)Cn1cc(S(=O)(=O)Cc2ccccc2)c2ccccc21 do in these assays?
HKDC1 inhibitor: -5; PfM18AAP inh-1: -1; Neddylation inh: 4; PfG6PD inh: -3

What do the screens show for `COc1ccc(NC(=O)CN(C)C(=O)/C=C/c2cn(-c3ccccc3)nc2-c2ccc(C)cc2)cc1`?
HKDC1 inhibitor: 1; Neddylation inh: -15; PfG6PD inh: 16

How did Cn1c(-c2ccc(Cl)nc2)nc2ccccc21 do in these assays?
HKDC1 inhibitor: 3; PfM18AAP inh-1: 34*; PfG6PD inh: 10; PfM18AAP inh-2: -51; CTSL1 confirm: -3

How did Nc1ccccc1N=Nc1ccccc1N do in these assays?
HKDC1 inhibitor: -1; PfM18AAP inh-1: 41*; Neddylation inh: -76; PfG6PD inh: 14; PfM18AAP inh-2: 6; CTSL1 confirm: 2

Results for NC(c1ccccc1)c1cccs1 (stereo unspecified) ?
Neddylation inh: -13

Results for CCCCN(C(=O)c1cccc(S(=O)(=O)N2CC(C)OC(C)C2)c1)c1c(N)n(CC(C)C)c(=O)[nH]c1=O (stereo unspecified) ?
HKDC1 inhibitor: 2; PfM18AAP inh-1: -4; Neddylation inh: 15; PfG6PD inh: 4

What do the screens show for `Cc1ccc(C(=O)C(C)OC(=O)CCN2C(=O)C3C4C=CC(C5CC45)C3C2=O)cc1` (stereo unspecified)?
HKDC1 inhibitor: -1; PfM18AAP inh-1: 2; Neddylation inh: 5; PfG6PD inh: 17

Results for CC(O)(c1cccc(F)c1)c1nc(/C=C/c2ccccc2)cs1 (stereo unspecified) ?
Neddylation inh: -6

What do the screens show for `CC(C)C[C@H]1COc2cccc(N(C)CCO)c2S(=O)(=O)N1`?
Neddylation inh: 0

How did COc1ccc(OC)c(N(CC(=O)NCCSCc2ccco2)S(=O)(=O)c2ccc(OC)c(OC)c2)c1 do in these assays?
HKDC1 inhibitor: -4; PfM18AAP inh-1: 1; Neddylation inh: 9; PfG6PD inh: -4

What do the screens show for `Cc1ccc(S(=O)(=O)N2CCCC2C(=O)Nn2cnnc2)cc1` (stereo unspecified)?
HKDC1 inhibitor: 19; PfM18AAP inh-1: 7; Neddylation inh: 8; PfG6PD inh: -1

What do the screens show for `Cc1ccc(Cl)cc1NC(=O)Nn1cnnc1`?
HKDC1 inhibitor: 1; PfM18AAP inh-1: 76*; Neddylation inh: 0; PfG6PD inh: -1; PfM18AAP inh-2: 61*; CTSL1 confirm: -5
